Among the data in the RNAGym collection of RNA variant scans (doi:10.1126/science.aae0568) are yeast fitness values, retold here.

B1: tRNA (parent)
chain: GUUCCGUUGGCGUAAUGGUAACGCGUCUCCCUCCUAAGGAGAAGACUGCGGGUUCGAGUCCCGUACGGAACG

Variants at the floor of the assay were thinned out.

Variants of B1 are the subject of this series. Description: yeast fitness relative to wild type (ratio to wild type); higher = fitter; tRNA-Arg(CCU), competitive growth, 37 C, YPD. The essentials: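 Variants of the tRNA-Arg(CCU) gene, chemically synthesised with a 3% per-site mutation rate at 69 sites, were placed at the native genomic locus in Saccharomyces cerevisiae. The pooled strains were competed in YPD at 37°C for 24 hours in six parallel replicates. Gene amplicons from the start population and from each end population were read by 100-nucleotide paired-end sequencing. Darwinian fitness relative to wild type came from changes in genotype frequencies; genotypes needed ≥ 100 starting reads, and estimates < 0.5 were set to 0.5.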
For GUUCCGUUGGCGCAAUGGUACCGCGUCUCCUUCCUAAGGAGAAGACUGCGGGUUCGAGUCCCGUACGGAACG [U13C A21C C31U], the yeast fitness is ≤ 0.5. For the variant GUUCCGUUGGCGAAAUGGUAACGCGUCUCCCUCCUAAGGAGAAGACUGCGGGUUAGAGUGCGGUACGGAACG [U13A C55A C60G C62G], the yeast fitness is ≤ 0.5. As for GUUCCGUUGGCGAAAUGGUAACCCGUGUCCCUCCUAAGGAGAAGACUGUGGGCUCGAGUCACGUACGAAACG [U13A G23C C27G C49U U53C C61A G68A], the yeast fitness is ≤ 0.5. Take GUUCCGUUGGCGAAAUGGUAACGCGGAUCCCUCCUAAGCAGGAGACUGCGCGUUCGAGUCCCGUAUGGUACG [U13A U26G C27A G39C A42G G51C C66U A69U]: the yeast fitness is ≤ 0.5. For GUUCCGUUGGCGAAAUGGUAACGCGUCCCCCACCUAAGGAGAAGACUGCGGGUUCGAGUCCCGUACGGAACG [U13A U28C U32A], the yeast fitness came out at 0.698. Turning to GUUCCGUUGGCGCGAUGGUAACGAGUCUCCCGCCUACGGAGAAGACUGCGGGUUCGAGUCCCGAACGGAACG [U13C A14G C24A U32G A37C U64A], the yeast fitness came out at 0.646. Consider GUUCCGUUGGCGCACUGGUGAUGCAUGUCACUCCUAAGGAGAAGACUGCGGGUUCGCGUCCCGUACGGAACG [U13C A15C A20G C22U G25A C27G C30A A57C], for which the yeast fitness was determined as 0.542. In the case of GUUCCGUUGGCGCACUGGUAACGCGUCUCCCUCCUAAGGAGAAGAGUGCGGGUUCGAGUCCCGUACGGCACG [U13C A15C C46G A69C], the yeast fitness was ≤ 0.5. With GUUCCGUUGGCGAAAUGGUAACGCGUCUCCCCCCUAAGGAGAAGACUGCGGGUUCGAGUCCCAUACGGAACG [U13A U32C G63A], the yeast fitness worked out at 0.572. Take GUUCCGUUGGCGAAAUGGUAACGCGUCCCCCUCCUAAGGAGAAGACUGCGGGUUCGAGUCCCGUACGGAACG [U13A U28C]: the yeast fitness is 0.992. Turning to GUUCCGUUGGCGCAUAGGAAACGCGUCUCCCUCUUAAGGAGAAGACUGCGGGUUCGCGUCCCGUACGGAACG [U13C A15U U16A U19A C34U A57C], the yeast fitness is ≤ 0.5.

For GUUCCGUUGGCGAAAUGGUAACGCGUCUCCCUCCUAAGGAGAAGAUUGCGGGUUCGAGUCCCGUACGGAACG [U13A C46U], the yeast fitness came out at 0.875.

GUUCCGUUGGCGCGAUGGUAACGCGUCUCCCUCCUAAGGAGCAGACUGCGGGUUCGAGUCGUGUACGGAACG [U13C A14G A42C C61G C62U]: the yeast fitness was ≤ 0.5. As to GUUCCGUUGGCGCAAUGGUAACGCGUCUCCCUCCUAAGGAGAAGACUGCGGGUUCGAGUCCCGUACGGAACG [U13C], the yeast fitness was found to be 1.01.

As for GUUCCGUUGGCGAAAUGGUAACGCGUCUCCCUCCUAAGGAGAAGACUGCGAGUUCAAGUCCCGUACGGAACG [U13A G51A G56A], the yeast fitness worked out at 0.628. Consider GUUCCGUUGGCGAAAUGGUAACGCGUCUCCCUCCUAAGGAGAAGACUGCGGAUUCGAGUCCCGUACGGAACG [U13A G52A], for which the yeast fitness was found to be 0.643. For GUUCCGUUGGCGAAAUGCUCACGUGUCUCUCUCCUAAGGCGAAGACUGCGGGUUCGAGUCCCGUACGCAACG [U13A G18C A20C C24U C30U A40C G68C], the yeast fitness is ≤ 0.5. As to GUUCCGUUGGCGCUAUGGUAACGCGUCUCCCUCCUAAGGAGAAGACUGCGGGUUCGAGUCACGUACGGAACG [U13C A14U C61A], the yeast fitness was ≤ 0.5. Consider GUUCCGUUGGCGAAAUGGUAACGCGUCUCCCUCCUAAGGAGAAGACUGCGGGUUUGAGUCCCGUCCGGAACG [U13A C55U A65C], for which the yeast fitness was 0.596. On to GUUCCGUUGGCGCAAUGGUAGCGCGUCUCCGUCCUAAGGAGAAGGCUGCGGGUUCGAGUCCCGUACGGAACG [U13C A21G C31G A45G], for which the yeast fitness turned out to be 0.619. In the case of GUUCCGUUGGCGAAAUGGUAACGCGUCUCCCUCCUAAGGAGAAGACUGCAGGUUCGAGUCCCGUACGGAACG [U13A G50A], the yeast fitness was 0.806. Take GUUCCGUUGGCGCAAUGGUCACGCGUCUCCCUCCUAAGGAGAAGACUGCGGGUUCGAGUCCCGUACGGAACG [U13C A20C]: the yeast fitness came out at 0.903. On to GUUCCGUUGGCGCACUGGUAACGCGUCUCCCUCCUAAGGAGAAGACUACGGGUUCGAGUCCCGUACGGAACG [U13C A15C G48A], for which the yeast fitness is ≤ 0.5. Consider GUUCCGUUGGCGAAAUGGUAACCCGUGUCCCUCCUAAGGAGAAGACUGCGGGCUCGAGUCACGUACGGAACG [U13A G23C C27G U53C C61A], for which the yeast fitness came to 0.509.

GUUCCGUUGGCGAAAUGGCUACGCGUCUGCCUGCUAGGGAGAAGACUGUGGGUUCGAGUCCCGUAUGGAACG [U13A U19C A20U C29G C33G A37G C49U C66U]: the yeast fitness worked out at 0.601.

Turning to GUUCCGUUGGCGAAAUGGUAACGCGUCUCCCUCCUAAGAAGAAGACUGCGGGUUCGAGUCCCGUACGGAACG [U13A G39A], the yeast fitness worked out at 0.782. GUUCCGUUGGCGAAAUGGUAACGCGUCUCCCUCCUAAGGAGAAGACUGCGGGUUCGAGACCCGUACGGAACG [U13A U59A]: the yeast fitness worked out at 0.827. In the case of GUUCCGUUGGCGAAAUGGUAACGCGUCUCCCUCCUAAGGAGAAGACUGCGGGUCCGAGUCCCGUACGGAACG [U13A U54C] it was 0.934. Next, GUUCCGUUGGCGAAAUAGUAACGCGUCUCCCUCCUAAGGAGAAGACUGCGAGUUCGAGUCCUGUACCGAACG [U13A G17A G51A C62U G67C]: ≤ 0.5; GUUCCGUUGGCGCAAUGGUACCGCGUUUCCCUCCUAAGGAGAAGACUGCGGGUUCGAGUCCCAUGCGGAACG [U13C A21C C27U G63A A65G]: ≤ 0.5. For GUUCCGUUGGCGAAAUGGAAACGCGUCUCCCUCCUAAGGAGUAGACUGCGCGUUCGAGUCCCGUACGGAACG [U13A U19A A42U G51C], the yeast fitness is ≤ 0.5.

As to GUUCCGUUGGCGAAAUGGUAACGCGUCUCCCUCCUAAAGAGAAGACUGGCGGUUCGAGUCCCGUACGGAGCG [U13A G38A C49G G50C A70G], the yeast fitness is ≤ 0.5. Regarding GUUCCGUUGGCGCAGUGGUAACGCGUCUACCUCCUAAGGAGAAGACUGCGGGUUCGAGUCCCGUACGGAACG [U13C A15G C29A], the yeast fitness amounted to 0.508. In the case of GUUCCGUUGGCGAAAUGGUAACGCCUCUCCCUCCUAAGGAGAAGGCUGCGGGUUCGAGUCCCGUACGGAACG [U13A G25C A45G] it was 0.535; in that of GUUCCGUUGGCGAAAUGGUAACGCGUCUCCCUCCUAAGGAGAAGAUUGCGGGUUCGAGUCCCGUACCGAACG [U13A C46U G67C], 0.53. For GUUCCGUUGGCGAAAUGGUAACGCGUCCCCCUCCUAAGGAAAAAACUGCGGGUUCGAGUCCCGUACGGAUCG [U13A U28C G41A G44A A70U], the yeast fitness is ≤ 0.5. For the variant GUUCCGUUGGCGCAAUGGUAGCGCGUCUCCCUCCUAAGCAGAAGACUGCAGGUUCGAGGCAUGUACGGAACG [U13C A21G G39C G50A U59G C61A C62U], the yeast fitness was found to be 0.502. For GUUCCGUUGGCGAAAUGGUAACGCGUCUCCCUCCUAAGGACAAGACUGCGGAUUCGAGUCCCGUACGGAACG [U13A G41C G52A], the yeast fitness is ≤ 0.5.
